Measurements as given in ChEMBL document CHEMBL5252656, “Cyclic Peptidic Furin Inhibitors Developed by Combinatorial Chemistry” (ACS Med Chem Lett, 2023).
Calls of active or inactive are those of the source. The rule behind the calls is not given here. Bridge positions count the residues as written; N and C are the ends. Peptide text beside a SMILES is read from it.

Tests used:
[1] = Stability in human serum assessed as parent compound remaining at 1.54 mM and measured after 24 hrs by MALDI-MS analysis; type: ADME, cell-free
Summary of the method: (§1)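 Peptide stock (1.54 mM) was diluted 10-fold into human serum and held at 37 °C. Samples were taken at 0, 1, 2, 3, 5 and 24 h, precipitated with equal volume acetonitrile and centrifuged 10 min. Supernatant was analysed by RP-HPLC (C18, 10–90% B over 40 min) and MALDI-TOF MS.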

[2] = Stability in human serum assessed as parent compound remaining at 1.54 mM and measured after 24 hrs by RP-HPLC analysis; type: ADME, cell-free; summary of the method: as §1
[3] = target: Furin (Homo sapiens) (UniProt P09958); experiment: Inhibition of human furin in human PANC-1 cells assessed as release of fluorescent AMC using Pyr-Arg-Thr-Arg-AMC as substrate preincubated for 10 mins in presence of SFTI-1 then incubation with ligand for 30 mins followed by substrate addition by plate reader analysis; type: cell-based; settings: time 40.0 min
Chain of Furin (Homo sapiens) (P09958 whole entry): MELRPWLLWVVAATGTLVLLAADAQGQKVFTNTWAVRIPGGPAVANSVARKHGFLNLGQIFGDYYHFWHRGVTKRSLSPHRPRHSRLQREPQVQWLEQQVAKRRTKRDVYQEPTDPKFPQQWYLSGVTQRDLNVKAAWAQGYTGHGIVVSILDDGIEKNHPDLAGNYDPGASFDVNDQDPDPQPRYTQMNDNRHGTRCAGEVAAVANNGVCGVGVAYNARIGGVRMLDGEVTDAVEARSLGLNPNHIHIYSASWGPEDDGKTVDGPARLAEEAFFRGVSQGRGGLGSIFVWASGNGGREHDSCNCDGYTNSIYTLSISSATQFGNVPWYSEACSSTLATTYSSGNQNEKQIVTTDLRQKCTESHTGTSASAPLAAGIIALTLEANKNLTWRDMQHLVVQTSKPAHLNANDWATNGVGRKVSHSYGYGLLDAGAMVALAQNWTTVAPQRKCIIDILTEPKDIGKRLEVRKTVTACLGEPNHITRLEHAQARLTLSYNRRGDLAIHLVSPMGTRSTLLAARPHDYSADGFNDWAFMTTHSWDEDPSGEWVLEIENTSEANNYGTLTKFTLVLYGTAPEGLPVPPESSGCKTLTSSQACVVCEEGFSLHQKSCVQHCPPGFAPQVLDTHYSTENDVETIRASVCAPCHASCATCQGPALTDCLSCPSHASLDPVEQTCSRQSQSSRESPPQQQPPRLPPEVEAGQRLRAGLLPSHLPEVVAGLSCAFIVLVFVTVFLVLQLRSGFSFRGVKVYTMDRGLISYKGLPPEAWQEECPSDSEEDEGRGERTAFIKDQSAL
Summary of the method: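 PANC-1 cells grown in DMEM with 10% FBS and 1% P/S at 37 °C, 5% CO2. Cell lysate was prepared in protease inhibitor cocktail and diluted 10-fold in pH 7.5 HEPES/CaCl2 buffer. It was given SFTI-1 (100 μM final) for 10 min at 37 °C, then peptide (100 μM final) for 30 min, then Pyr-RTR-AMC (100 μM final). AMC release was followed; % inhibition vs no-inhibitor control.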

[4] = target: Furin (Homo sapiens) (UniProt P09958); experiment: Inhibition of human furin in human PANC-1 cells assessed as release of fluorescent AMC using Pyr-Arg-Thr-Arg-AMC as substrate preincubated for 30 mins followed by substrate addition by plate reader analysis; type: cell-based; design: concentration or dose not given beside the values
Summary of the method: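 PANC-1 lysate (DMEM/10% FBS culture, protease-inhibitor cocktail extraction) was diluted 10-fold in 100 mM HEPES, 1 mM CaCl2, pH 7.5, then warmed 15 min at 37 °C. Peptide (100 μM final) was added for 30 min at 37 °C, then Pyr-RTR-AMC substrate (100 μM final). AMC release was monitored over time; % inhibition relative to no-inhibitor control.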

[5] = target: Furin (Homo sapiens) (UniProt P09958); experiment: Inhibition of recombinant human furin using Pyr-Arg-Thr-Lys-Arg-AMC as substrate at 2.4 nM preincubated for 30 mins followed by substrate addition and measured for 40 mins by microplate reader method; settings: time 70.0 min
[6] = target: T1, Transmembrane protease serine 6 (Homo sapiens) (UniProt Q8IU80); experiment: Inhibition of recombinant human matriptase 2 using Boc-Gln-Ala-Arg-AMC as substrate at 3.85 to 385 nM preincubated for 30 mins followed by substrate addition and measured for 40 mins by microplate reader method; settings: dose 3.85-385 nM, time 70.0 min
T1 sequence (whole entry): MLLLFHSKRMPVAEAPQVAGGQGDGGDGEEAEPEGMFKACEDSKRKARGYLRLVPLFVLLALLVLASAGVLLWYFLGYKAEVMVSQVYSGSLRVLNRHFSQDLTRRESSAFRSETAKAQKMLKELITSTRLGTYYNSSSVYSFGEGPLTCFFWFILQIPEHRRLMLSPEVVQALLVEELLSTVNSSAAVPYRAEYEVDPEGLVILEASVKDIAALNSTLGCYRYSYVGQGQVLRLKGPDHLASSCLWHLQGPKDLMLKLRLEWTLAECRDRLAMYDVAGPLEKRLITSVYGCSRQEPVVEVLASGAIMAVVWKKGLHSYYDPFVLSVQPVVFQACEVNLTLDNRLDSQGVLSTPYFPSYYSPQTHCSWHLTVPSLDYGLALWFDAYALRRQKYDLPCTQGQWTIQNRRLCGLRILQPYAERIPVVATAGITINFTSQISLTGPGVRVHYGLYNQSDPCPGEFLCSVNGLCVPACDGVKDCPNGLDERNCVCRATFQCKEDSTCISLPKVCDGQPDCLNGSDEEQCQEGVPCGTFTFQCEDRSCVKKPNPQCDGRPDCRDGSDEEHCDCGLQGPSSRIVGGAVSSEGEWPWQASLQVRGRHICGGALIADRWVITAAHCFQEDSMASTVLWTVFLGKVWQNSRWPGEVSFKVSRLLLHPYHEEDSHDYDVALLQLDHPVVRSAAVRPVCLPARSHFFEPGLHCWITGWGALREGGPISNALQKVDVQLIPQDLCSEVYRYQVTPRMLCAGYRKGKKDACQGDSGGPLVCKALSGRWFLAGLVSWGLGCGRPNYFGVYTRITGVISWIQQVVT
Summary of the method: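 Recombinant human matriptase-2 (1.51 U/mL) in 50 mM Tris-Cl pH 8.3, 150 mM NaCl, 0.01% Triton X-100 was preincubated with compound 30 min at 37 °C. Boc-QAR-AMC (5 μM final) was then added; fluorescence (ex 380/em 450 nm) read ≥40 min. % inhibition vs no-inhibitor control.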

[7] = target: Furin (Homo sapiens) (UniProt P09958); experiment: Inhibition of recombinant human furin using Pyr-Arg-Thr-Lys-Arg-AMC as substrate at 24 nM preincubated for 30 mins followed by substrate addition and measured for 40 mins by microplate reader method; settings: time 70.0 min
[8] = target: Furin (Homo sapiens) (UniProt P09958); experiment: Inhibition of recombinant human furin using Pyr-Arg-Thr-Lys-Arg-AMC as substrate at 77 nM preincubated for 30 mins followed by substrate addition and measured for 40 mins by microplate reader method; settings: time 70.0 min

Stability [1]	Stability [2]	inhibition [3] [%]	inhibition [4] [%]	inhibition [5] [%]	inhibition [6]	inhibition [7] [%]	inhibition [8] [%]	Compound
Stable	Stable	46.6	68.3	43.7	inactive			CC[C@H](C)[C@@H]1NC(=O)[C@@H]2CCCN2C(=O)[C@@H]2CCCN2C(=O)[C@H]([C@@H](C)CC)NC(=O)[C@H](CO)NC(=O)[C@H](CCCCN)NC(=O)[C@H](CCCCN)NC(=O)[C@@H](NC(=O)[C@H](CCCNC(=N)N)NC(=O)[C@H](CCCNC(=N)N)NC(=O)[C@@H](N)CCCNC(=N)N)CSSC[C@@H](C(=O)N[C@@H](Cc2ccccc2)C(N)=O)NC1=O (H-RRRCKKSIPPICF-NH2; disulfide 4-12)
				97.2		46.1	3.72	CC[C@H](C)[C@@H]1NC(=O)[C@@H]2CCCN2C(=O)[C@@H]2CCCN2C(=O)[C@H]([C@@H](C)CC)NC(=O)[C@H](CO)NC(=O)[C@H](CCCCN)NC(=O)[C@H](CCCCN)NC(=O)[C@@H]2CSSC[C@H](NC1=O)C(=O)N[C@@H](Cc1ccccc1)C(=O)N[C@@H](CCCNC(=N)N)C(=O)N[C@@H](CCCNC(=N)N)C(=O)N2 (cyclo(CFRRCKKSIPPI); disulfide 1-5)
				63		6.02	0.2	CC[C@H](C)[C@@H]1NC(=O)[C@@H]2CCCN2C(=O)[C@@H]2CCCN2C(=O)[C@H]([C@@H](C)CC)NC(=O)[C@H](CO)NC(=O)[C@H](CCCCN)NC(=O)[C@H](CCCCN)NC(=O)[C@@H](NC(=O)[C@H](CCCNC(=N)N)NC(=O)[C@@H](N)CCCNC(=N)N)CSSC[C@@H](C(=O)N[C@@H](Cc2ccccc2)C(N)=O)NC1=O (H-RRCKKSIPPICF-NH2; disulfide 3-11)
		45.2	58.8	34.7	inactive			CC[C@H](C)[C@@H]1NC(=O)[C@@H]2CCCN2C(=O)[C@@H]2CCCN2C(=O)[C@H]([C@@H](C)CC)NC(=O)[C@H](CO)NC(=O)[C@H](CCCCN)NC(=O)[C@H](CCCCN)NC(=O)[C@@H]2CSSC[C@H](NC1=O)C(=O)N[C@@H](Cc1ccccc1)C(=O)N[C@@H](CCCNC(=N)N)C(=O)N[C@@H](CCCNC(=N)N)C(=O)N[C@@H](CCCNC(=N)N)C(=O)N2 (cyclo(RRRCKKSIPPICF); disulfide 4-12)
		45.9	64.8	40.2	inactive			CC[C@H](C)[C@@H]1NC(=O)[C@@H]2CCCN2C(=O)[C@@H]2CCCN2C(=O)[C@H]([C@@H](C)CC)NC(=O)[C@H](CO)NC(=O)[C@H](CCCCN)NC(=O)[C@H](CCCCN)NC(=O)[C@@H]2CSSC[C@H](NC1=O)C(=O)N[C@@H](Cc1ccccc1)C(=O)N[C@@H](CCCCN)C(=O)N[C@@H](CCCNC(=N)N)C(=O)N[C@@H](CCCNC(=N)N)C(=O)N2 (cyclo(KRRCKKSIPPICF); disulfide 4-12)
				66.5		3.98	0.1	CC[C@H](C)[C@@H]1NC(=O)[C@@H]2CCCN2C(=O)[C@@H]2CCCN2C(=O)[C@H]([C@@H](C)CC)NC(=O)[C@H](CO)NC(=O)[C@H](CCCCN)NC(=O)[C@H](CCCCN)NC(=O)[C@@H](NC(=O)[C@H](CCCNC(=N)N)NC(=O)[C@H](CCCNC(=N)N)NC(=O)[C@@H](N)CCCCN)CSSC[C@@H](C(=O)N[C@@H](Cc2ccccc2)C(N)=O)NC1=O (H-KRRCKKSIPPICF-NH2; disulfide 4-12)
			98.4					CC[C@H](C)[C@@H]1NC(=O)[C@@H]2CCCN2C(=O)[C@@H]2CCCN2C(=O)[C@H]([C@@H](C)CC)NC(=O)[C@H](CO)NC(=O)[C@H](CCCCN)NC(=O)[C@H]([C@H](C)O)NC(=O)[C@@H]2CSSC[C@H](NC1=O)C(=O)N[C@@H](Cc1ccccc1)C(=O)N1CCC[C@H]1C(=O)N[C@H](C(=O)O)CC(=O)NC(=N)NCCC[C@@H](C(N)=O)C(=O)N2
Stable	Stable	34.7	50.4		inactive			CC[C@H](C)[C@@H]1NC(=O)[C@@H]2CCCN2C(=O)[C@@H]2CCCN2C(=O)[C@H]([C@@H](C)CC)NC(=O)[C@H](CO)NC(=O)[C@H](CCCCN)NC(=O)[C@H](CCCCN)NC(=O)[C@@H](NC(=O)[C@H](CCCNC(=N)N)NC(=O)[C@@H](N)CCCCN)CSSC[C@@H](C(=O)N[C@@H](Cc2ccccc2)C(N)=O)NC1=O (H-KRCKKSIPPICF-NH2; disulfide 3-11)
